Values joined by “and” are separate entries in the source; they are usually repeats but may differ in a detail not shown here. Equal entries are not always repeated.
Tests used:
L1210 [1] = test: In vitro inhibition of L1210 (murine leukemia) cell growth.; type: functional, cell-based, Mus musculus
In short: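 L1210 cells (10^5 in 1 mL) were grown in RPMI 1640 with 10% FCS and kanamycin, at 37 °C in CO2, for 48 h. Compounds were heated at 110 °C for 8 h, dissolved in medium and tested at ≥6 concentrations. Viability was scored by 0.17% Trypan blue exclusion against drug-free controls. IC50 was the concentration halving living cell number, taken from the log-probit dose-response curve.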

L1210 [2] = test: Ratio of median survival time of the mice bearing L1210 cells in treated(T) vs. control(C) at a dose of 10 mg/kg x 2 days; type: functional, organism-based; parameters: dose 10 mg/kg; details: Mus musculus
In short: (§1)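 (BALB/c × DBA/2)F1 mice (20 g) were implanted ip with 10^4 L1210 cells. Compounds in saline (0.2 mL) were given ip on days 1 and 5; doses above 100 mg/kg were homogenized with Nikkol (7× by weight). Activity was scored as median survival time of treated mice and expressed as T/C, the ratio of treated to control median survival time.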

L1210 [3] = test: Ratio of median survival time of the mice bearing L1210 cells in treated(T) vs. control(C) at a dose of 100 mg/kg x 2 days; type: functional, organism-based; parameters: dose 100 mg/kg; details: Mus musculus; in short: as §1
L1210 [4] = test: Ratio of median survival time of the mice bearing L1210 cells in treated(T) vs. control(C) at a dose of 200 mg/kg x 2 days; type: functional, organism-based; parameters: dose 200 mg/kg; details: Mus musculus; in short: as §1
L1210 [5] = test: Ratio of median survival time of the mice bearing L1210 cells in treated(T) vs. control(C) at a dose of 25 mg/kg x 2 days; type: functional, organism-based; parameters: dose 25 mg/kg; details: Mus musculus; in short: as §1
L1210 [6] = test: Ratio of median survival time of the mice bearing L1210 cells in treated(T) vs. control(C) at a dose of 300 mg/kg x 2 days; type: functional, organism-based; parameters: dose 300 mg/kg; details: Mus musculus; in short: as §1
L1210 [7] = test: Ratio of median survival time of the mice bearing L1210 cells in treated(T) vs. control(C) at a dose of 50 mg/kg x 2 days; type: functional, organism-based; parameters: dose 50 mg/kg; details: Mus musculus; in short: as §1
L1210 [8] = test: Median survival time (MST) of mice bearing L1210 cells was determined at a dose of 50 mg/kg x 2 days administered ip.; type: functional, organism-based; parameters: dose 50 mg/kg; details: Mus musculus; in short: as §1
L1210 [9] = test: Median survival time (MST) of mice bearing L1210 cells was determined at a dose of 25 mg/kg x 2 days administered ip.; type: functional, organism-based; parameters: dose 25 mg/kg; details: Mus musculus; in short: as §1
L1210 [10] = test: Median survival time (MST) of mice bearing L1210 cells was determined at a dose of 100 mg/kg x 2 days administered ip.; type: functional, organism-based; parameters: dose 100 mg/kg; details: Mus musculus; in short: as §1
L1210 [11] = test: Median survival time (MST) of mice bearing L1210 cells was determined at a dose of 200 mg/kg x 2 days administered ip.; type: functional, organism-based; parameters: dose 200 mg/kg; details: Mus musculus; in short: as §1
L1210 [12] = test: Median survival time (MST) of mice bearing L1210 cells was determined at a dose of 300 mg/kg x 2 days administered ip.; type: functional, organism-based; parameters: dose 300 mg/kg; details: Mus musculus; in short: as §1
L1210 [13] = test: Median survival time (MST) of mice bearing L1210 cells was determined at a dose of 10 mg/kg x 2 days administered ip.; type: functional, organism-based; parameters: dose 10 mg/kg; details: Mus musculus; in short: as §1
Mus musculus [14] = test: Blood urea nitrogen values in ICR mice after intraperitoneal administration at an equivalent molar dose of the LD50 of […](13 mg/kg) on day 3; type: functional, organism-based
In short: (§2)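 ICR mice (25-30 weeks, 39 ± 4 g), 5-6 per group, given one ip dose of 0.043 mmol/kg, equimolar to 13 mg/kg cis-DDP. On days 3, 6 and 9, blood was drawn from the heart under ether anesthesia and stored frozen. BUN was measured later by a modified urease indophenol method. Results are mean ± SD, mg/100 mL blood, compared with untreated controls.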

Mus musculus [15] = test: Blood urea nitrogen values in ICR mice after intraperitoneal administration at an equivalent molar dose of the LD50 of […](13 mg/kg) on day 6; type: functional, organism-based; in short: as §2
Mus musculus [16] = test: Blood urea nitrogen values in ICR mice after intraperitoneal administration at an equivalent molar dose of the LD50 of […](13 mg/kg) on day 9; type: functional, organism-based; in short: as §2
Mus musculus [17] = test: Effect on body weight in ICR mice was determined after intraperitoneal administration on day 3; type: functional, organism-based
In short: (§3)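 ICR mice (25-30 weeks, 39 ± 4 g), 5-6 per group, given one ip dose of 0.043 mmol/kg, equimolar to 13 mg/kg cis-DDP. Body and kidney weights were taken on days 3, 6 and 9 and compared with untreated controls. Weights are paired, mean ± SD.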

Mus musculus [18] = test: Effect on body weight in ICR mice was determined after intraperitoneal administration on day 6; type: functional, organism-based; in short: as §3
Mus musculus [19] = test: Effect on body weight in ICR mice was determined after intraperitoneal administration on day 9; type: functional, organism-based; in short: as §3
Mus musculus [20] = test: Effect on kidney weight in ICR mice was determined after intraperitoneal administration on day 3; type: functional, organism-based; in short: as §3
Mus musculus [21] = test: Effect on kidney weight in ICR mice was determined after intraperitoneal administration on day 6; type: functional, organism-based; in short: as §3
Mus musculus [22] = test: Effect on kidney weight in ICR mice was determined after intraperitoneal administration on day 9; type: functional, organism-based; in short: as §3
L1210 [23] = test: Ratio of median survival time of the mice bearing L1210 cells in treated(T) vs. control(C) at a dose of 600 mg/kg x 2 days; type: functional, organism-based; parameters: dose 600 mg/kg; details: Mus musculus; in short: as §1
L1210 [24] = test: Ratio of median survival time of the mice bearing L1210 cells in treated(T) vs. control(C) at a dose of 900 mg/kg x 2 days; type: functional, organism-based; parameters: dose 900 mg/kg; details: Mus musculus; in short: as §1
L1210 [25] = test: Median survival time (MST) of mice bearing L1210 cells was determined at a dose of 600 mg/kg x 2 days administered ip.; type: functional, organism-based; parameters: dose 600 mg/kg; details: Mus musculus; in short: as §1
L1210 [26] = test: Median survival time (MST) of mice bearing L1210 cells was determined at a dose of 900 mg/kg x 2 days administered ip.; type: functional, organism-based; parameters: dose 900 mg/kg; details: Mus musculus; in short: as §1
L1210 [27] = test: Ratio of median survival time of the mice bearing L1210 cells in treated(T) vs. control(C) at a dose of 800 mg/kg x 2 days; type: functional, organism-based; parameters: dose 800 mg/kg; details: Mus musculus; in short: as §1
L1210 [28] = test: Median survival time (MST) of mice bearing L1210 cells was determined at a dose of 800 mg/kg x 2 days administered ip.; type: functional, organism-based; parameters: dose 800 mg/kg; details: Mus musculus; in short: as §1
Mus musculus [29] = test: Blood urea nitrogen values in ICR mice after intraperitoneal administration at an equivalent molar dose of the LD50 of […](13 mg/kg) on day 9; All death; type: functional, organism-based; in short: as §2
Mus musculus [30] = test: Effect on body weight in ICR mice was determined after intraperitoneal administration on day 9; All death; type: functional, organism-based; in short: as §3

IC50 (L1210 [1]; l1210) [µg/mL] | IC50 (L1210 [1]; l1210, read-out: IC50) [µM] | Molecule | T/C (L1210 [3]) [%] | T/C (L1210 [4]) [%] | T/C (L1210 [5]) [%] | T/C (L1210 [7]) [%] | MST (L1210 [8]) [days] | MST (L1210 [9]) [days] | MST (L1210 [10]) [days] | MST (L1210 [11]) [days] | Blood urea nitrogen (Mus musculus [14]) [mg 100ml-1] | Blood urea nitrogen (Mus musculus [15]) [mg 100ml-1] | Body weight (Mus musculus [17]) | Body weight (Mus musculus [18]) | Kidney weight (Mus musculus [20]) | Kidney weight (Mus musculus [21]) | further results
64 | 122 | 3-aminocytidine-dichloroplatinum (II) [listing 1 of 2 here] | – | – | – | – | – | – | – | – | – | – | – | – | – | – | –
– | – | 3-aminocytidine-dichloroplatinum (II) [listing 2 of 2 here] | 131 | 138 | 125 | 125 | 10 | 10 | 10.5 | 11 | 22 | 26.3 | 35.6 | 39.9 | 545 | 637 | T/C (L1210 [2]): 119%; T/C (L1210 [6]): 138%; MST (L1210 [12]): 11 days; MST (L1210 [13]): 9.5 days; Blood urea nitrogen (Mus musculus [16]): 28.7 mg 100ml-1; Body weight (Mus musculus [19]): 36.5; Kidney weight (Mus musculus [22]): 571
4.9 | 8.96 | 3-aminotubercidin-dichloroplatinum (II) [listing 1 of 2 here] | – | – | – | – | – | – | – | – | – | – | – | – | – | – | –
– | – | 3-aminotubercidin-dichloroplatinum (II) [listing 2 of 2 here] | 144 | 144 | 125 | 131 | 10.5 | 10 | 11.5 | 11.5 | 24 | 22.8 | 38.4 | 39.4 | 587 | 686 | T/C (L1210 [2]): 112%; T/C (L1210 [6]): 150%; T/C (L1210 [23]): 156%; T/C (L1210 [24]): 156%; MST (L1210 [25]): 12.5 days; MST (L1210 [26]): 12.5 days; MST (L1210 [12]): 12 days; MST (L1210 [13]): 9 days; Blood urea nitrogen (Mus musculus [16]): 26.3 mg 100ml-1; Body weight (Mus musculus [19]): 40; Kidney weight (Mus musculus [22]): 750
– | – | 5-amino-1-beta-D-ribofuranosylimidazole-4-carboxamide-dichloroplatinum (II) | 111 | 122 | 100 | 100 | 9 | 9 | 10 | 11 | – | – | – | – | – | – | T/C (L1210 [27]): 125%; MST (L1210 [28]): 10 days
– | – | Nc1ncnc2c1ccn2[C@@H]1O[C@H](CO)[C@@H](O)[C@H]1O [TUBERCIDIN] | – | – | – | – | – | – | – | – | – | – | – | – | – | – | IC50 (L1210 [1]; Mus musculus, L1210, read-out: IC50): 0.018 µg/mL and 67.7 nM
0.19 | 0.633 | CISPLATIN [listing 1 of 2 here] | – | – | – | – | – | – | – | – | – | – | – | – | – | – | –
– | – | CISPLATIN [listing 2 of 2 here] | – | – | – | – | – | – | – | – | 37 | 45.3 | 34 | 31 | 599 | 555 | Blood urea nitrogen (Mus musculus [29]): All death; Body weight (Mus musculus [30]): All death

Reference: ChEMBL document CHEMBL1122632, “Synthesis and antitumor activity of cis-dichloroplatinum (II)-N-aminated nucleoside complexes” (J Med Chem, 1984)
